From ChEMBL document CHEMBL1149633, “Protection from endotoxic shock by EVK-203, a novel alkylpolyamine sequestrant of lipopolysaccharide” (Bioorg Med Chem, 2007)
Values belong to the compound of their own block, whether it stands above or below them. Activity calls are given as the source filed them. The calls are words filed in the database; no cut-off is given here.

Legend:
HEK293 = experiment: Inhibition of LPS-induced NF-kappaB induction in HEK293 cells co-transfected with TLR4, CD14 and MD2; assay type: functional, cell-based; conditions: Homo sapiens
Procedure, shortened: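 HEK293 cells stably expressing TLR4, CD14, MD2 and an NF-κB/AP-1-driven secreted alkaline phosphatase reporter. Plated at ~10^5 cells/ml and grown to confluency. Stimulated with 10 ng/ml E. coli O111:B4 LPS plus serially diluted compound, then incubated overnight. seAP in the supernatant was read by chromogen at 620 nm.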

[1] = Binding affinity to LPS by BODIPY-TR-cadaverine displacement assay
Procedure, shortened: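 Fluorescence displacement of BODIPY-TR-cadaverine (5 μM) bound to E. coli O111:B4 smooth LPS (50 μg/ml), both in the mixture added to the wells. Compound serially diluted two-fold in 50 mM Tris pH 7.4 […], quadruplicates. Ex 580/em 620 nm at 25 °C. ED50 is the dose that displaces 50% of bound probe, taken from a four-parameter logistic fit.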

J774.A1 = experiment: Inhibition of nitric oxide production in LPS-stimulated mouse J774A.1 cells; assay type: functional, cell-based
Procedure, shortened: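 J774A.1 cells in RPMI-1640 with 10% FBS and 200 μg/ml L-arginine, 37 °C, 5% CO2. Plated at ~10^5 cells/ml, grown to confluency, then given 10 ng/ml E. coli O111:B4 LPS together with serially diluted compound for 16 h. Nitrite measured with Griess reagent (15 min, RT, dark) at 535 nm against a sodium nitrite standard curve.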

[2] = molecular target: T1, MAP kinase p38 (Homo sapiens) (UniProt O15264+Q15759+Q16539+P53778); experiment: Inhibition of p38MAPK phosphorylation in LPS-induced human whole blood neutrophils; assay type: tissue-based
[3] = molecular target: T1, MAP kinase p38 (Homo sapiens); experiment: Inhibition of TNFalpha induced p38MAPK phosphorylation in human whole blood neutrophils; assay type: tissue-based
Blood [4] = experiment: Inhibition of LPS-induced TNFalpha production in human whole blood; assay type: functional, tissue-based
Procedure, shortened: (§1)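 EDTA-anticoagulated fresh whole blood from healthy human volunteers, mixed with an equal volume of 20 ng/ml E. coli O111:B4 LPS. Graded compound, diluted in saline, added at the same time. Incubated 4 h. TNF-α, IL-6 and IL-8 were quantified by multiplexed flow-cytometric bead array against recombinant standard curves.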

Blood [5] = experiment: Inhibition of LPS-induced IL6 production in human whole blood; assay type: functional, tissue-based; procedure, shortened: as §1
Blood [6] = experiment: Inhibition of LPS-induced IL8 production in human whole blood; assay type: functional, tissue-based; procedure, shortened: as §1
Mus musculus [7] = species on record: Mus musculus; experiment: Prevention of LPS-induced lethality in D-galactosamine-primed CF1 mouse model of lethal endotoxic shock; assay type: functional, organism-based
Mus musculus [8] = experiment: Prevention of LPS-induced lethality in D-galactosamine-primed CF1 mouse model of lethal endotoxic shock at 8 mg/kg, sc administered concurrently to LPS administration; assay type: functional, organism-based; parameters: dose 8 mg/kg
Procedure, shortened: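 D-galactosamine-sensitized female CF-1 mice received 8 mg/kg s.c. at different times before or after i.p. LPS (200 ng/animal, 2× LD100, given at 0 h), including concurrent dosing. Survival recorded.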

Mus musculus [9] = experiment: Inhibition of LPS-induced plasma IL6 level in sc dosed mouse pretreated 1 hr before LPS challenge by CBA assay; assay type: functional, organism-based
Procedure, shortened: (§2)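 Female outbred CF-1 mice (9–11 weeks, 22–28 g), 5 per group. Graded compound or vehicle given s.c. at −1 h, then 200 ng LPS in saline i.p. at 0 h. Terminal cardiac-puncture blood taken under halothane at 1, 2 and 3 h. Plasma cytokines measured by mouse inflammation bead array.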

Mus musculus [10] = experiment: Inhibition of LPS-induced plasma TNFalpha level in sc dosed mouse pretreated 1 hr before LPS challenge by CBA assay; assay type: functional, organism-based; procedure, shortened: as §2
Mus musculus [11] = experiment: Inhibition of LPS-induced plasma MCP1 level in sc dosed mouse pretreated 1 hr before LPS challenge by CBA assay; assay type: functional, organism-based; procedure, shortened: as §2
Mus musculus [12] = species on record: Mus musculus; experiment: Prevention of TNFalpha induced lethality in CF1 mouse; assay type: functional, organism-based
Procedure, shortened: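 Mice were challenged with 100 ng/animal of recombinant murine TNF-α, and lethality was assessed.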

Mus musculus [13] = experiment: Toxicity in mouse at 40 mg/kg, sc after 5 days; assay type: organism-based; parameters: dose 40 mg/kg, route subcutaneous; conditions: in vivo, 120 h
Procedure, shortened: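 Female CF-1 mice were given 40 mg/kg s.c. in the lower flank daily for 5 days (200 mg/kg total), in 0.2 ml isotonic saline with human serum albumin at 66 mg/ml. They were monitored for external signs, and nephro- and hepatotoxicity were assessed by clinical chemistry on Day 6.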

[14] = molecular target: T1, MAP kinase p38 (Homo sapiens); experiment: Inhibition of p38MAPK phosphorylation in TNF-alpha-induced human whole blood neutrophils; assay type: protein assay

T1 sequence (P53778 whole entry, looked up, chain 1 of 4): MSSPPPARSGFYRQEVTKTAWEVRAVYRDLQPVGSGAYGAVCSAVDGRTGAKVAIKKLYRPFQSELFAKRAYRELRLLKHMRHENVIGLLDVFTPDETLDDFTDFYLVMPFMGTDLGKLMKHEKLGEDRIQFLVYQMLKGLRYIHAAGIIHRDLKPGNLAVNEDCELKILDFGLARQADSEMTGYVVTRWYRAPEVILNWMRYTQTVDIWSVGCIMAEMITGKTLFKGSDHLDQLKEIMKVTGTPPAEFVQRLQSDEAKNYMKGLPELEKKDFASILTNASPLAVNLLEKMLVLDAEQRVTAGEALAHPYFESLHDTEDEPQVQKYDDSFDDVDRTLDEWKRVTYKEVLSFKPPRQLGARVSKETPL
T1 sequence (Q16539 whole entry, looked up, chain 2 of 4): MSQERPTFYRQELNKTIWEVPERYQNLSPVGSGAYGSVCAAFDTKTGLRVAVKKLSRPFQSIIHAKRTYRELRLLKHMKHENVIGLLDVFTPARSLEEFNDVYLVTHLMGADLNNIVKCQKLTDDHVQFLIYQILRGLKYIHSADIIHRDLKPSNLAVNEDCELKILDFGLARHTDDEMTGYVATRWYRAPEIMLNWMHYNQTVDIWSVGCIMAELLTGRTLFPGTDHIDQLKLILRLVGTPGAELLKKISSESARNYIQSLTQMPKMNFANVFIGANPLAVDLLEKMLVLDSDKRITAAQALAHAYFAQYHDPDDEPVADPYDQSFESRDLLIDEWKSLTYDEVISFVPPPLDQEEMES
T1 sequence (Q15759 whole entry, looked up, chain 3 of 4): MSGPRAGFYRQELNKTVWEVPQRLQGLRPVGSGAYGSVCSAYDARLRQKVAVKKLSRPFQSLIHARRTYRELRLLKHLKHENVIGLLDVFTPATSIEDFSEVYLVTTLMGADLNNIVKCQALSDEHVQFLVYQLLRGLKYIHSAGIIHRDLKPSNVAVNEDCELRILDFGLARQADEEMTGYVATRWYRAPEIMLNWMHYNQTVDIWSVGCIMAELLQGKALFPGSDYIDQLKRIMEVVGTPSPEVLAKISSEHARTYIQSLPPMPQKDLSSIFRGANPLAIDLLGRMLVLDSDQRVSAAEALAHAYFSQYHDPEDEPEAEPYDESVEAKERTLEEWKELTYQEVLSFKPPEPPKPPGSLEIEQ
T1 sequence (O15264 whole entry, looked up, chain 4 of 4): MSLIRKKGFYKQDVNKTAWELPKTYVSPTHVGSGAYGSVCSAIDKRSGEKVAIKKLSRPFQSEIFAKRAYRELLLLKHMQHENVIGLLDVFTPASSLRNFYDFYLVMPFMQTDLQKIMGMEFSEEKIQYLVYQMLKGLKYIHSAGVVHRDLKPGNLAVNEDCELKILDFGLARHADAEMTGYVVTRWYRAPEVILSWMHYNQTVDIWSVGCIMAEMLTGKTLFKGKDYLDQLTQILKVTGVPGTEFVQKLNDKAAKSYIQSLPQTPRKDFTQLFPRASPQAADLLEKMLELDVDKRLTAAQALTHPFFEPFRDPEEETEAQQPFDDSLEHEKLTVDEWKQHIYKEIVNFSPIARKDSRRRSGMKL

Compound: CCCCCCCCCCCCCCCCC(CCCCCCCCCCCCCC)CNCCCNCCCNCCCCNCCCN (stereo not given)
IC50 (HEK293): 2.6 µM

Compound: CCCCCCCCCCCCCCCC(CCCCCCCCCCCCCCC)NCCCNCCCNCCCCNCCCNCCCNC(CCCCCCCCCCCCCCC)CCCCCCCCCCCCCCC
IC50 (HEK293): 21 µM

Compound: CCCCCCCCCCCCCCC/C=C(/CCCCCCCCCCCCCC)CNCCCNCCCNCCCCNCCCNCCCNC/C(=C\CCCCCCCCCCCCCCC)CCCCCCCCCCCCCC
IC50 (HEK293): 22 µM

Compound: CCCCCCCCCCCCCCCC(CCCCCCCCCCCCCCC)NCCCNCCCNCCCCNCCCN
IC50 (HEK293): 2.7 µM

ED50 [1]: 3.14 µM
IC50 (J774.A1; Mus musculus, J774.A1): 2.22 µM
Activity [2]: Dose-dependent effect
Activity [3]: inactive
IC50 (Blood [4]; Homo sapiens, Blood): 3.85 µM
IC50 (Blood [5]; Homo sapiens, Blood): 4 µM
IC50 (Blood [6]; Homo sapiens, Blood): 3.08 µM
Activity [14]: inactive
Compound: CCCCCCCCCCCCCCC/C=C(/CCCCCCCCCCCCCC)CNCCCNCCCNCCCCNCCCN
IC50 (HEK293): 2.9 µM
Activity (Mus musculus [7]): Active
Activity (Mus musculus [8]): Active
Activity (Mus musculus [9]): Dose-dependent effect
Activity (Mus musculus [10]): Dose-dependent effect
Activity (Mus musculus [11]): Dose-dependent effect
Activity (Mus musculus [12]): inactive
Activity (Mus musculus [13]): Non-toxic

IC50 (J774.A1; j774.a1): 1.79 µM
IC50 (Blood [4]): 14.2 µM
IC50 (Blood [5]): 11 µM
IC50 (Blood [6]): 16.4 µM
Compound: POLYMYXIN B [listing 1 of 2 here]

Compound: CCCCCCCCCCCCCCCCN(CCCCCCCCCCCCCCCC)CCCNCCCNCCCCNCCCN
IC50 (HEK293): 2.7 µM

ED50 [1]: 1.22 µM
Activity [2]: Dose-dependent effect
Activity [3]: inactive
Activity [14]: inactive
Compound: POLYMYXIN B [listing 2 of 2 here]
Activity (Mus musculus [7]): Active
